Assays:
Assay type in all cases: functional
NCI-H23 = assay: Growth inhibition of human NCI-H23 cells at 10 uM after 48 hrs by coulter counter method; settings: NCI-H23, 48 h, read-out: GI
Method in brief: (§1)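 NCI 60-cell-line panel, single dose. Compound dissolved first in DMSO, then diluted in phosphate-buffered saline so that every final dilution held under 1% DMSO. Duplicate wells received cells at 6 × 10⁴ cells/ml. Controls held PBS/DMSO at the same dilution. Plates were incubated 48 h at 37 °C under 5% CO₂. Cells were then diluted 10-fold in saline and counted on a Coulter counter, with counts corrected for the dilution. Results are given as percent growth inhibition.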

Malme-3M = assay: Growth inhibition of human MALME-3M cells at 10 uM after 48 hrs by coulter counter method; settings: read-out: GI; method in brief: as §1
SNB-19 = assay: Growth inhibition of human SNB19 cells at 10 uM after 48 hrs by coulter counter method; settings: SNB-19, 48 h, read-out: GI; method in brief: as §1
SK-MEL-5 = assay: Growth inhibition of human SK-MEL-5 cells at 10 uM after 48 hrs by coulter counter method; settings: SK-MEL-5, 48 h, read-out: GI; method in brief: as §1
UO-31 = assay: Growth inhibition of human UO31 cells at 10 uM after 48 hrs by coulter counter method; settings: UO-31, 48 h, read-out: GI; method in brief: as §1
A498 = assay: Growth inhibition of human A498 cells at 10 uM after 48 hrs by coulter counter method; settings: A498, 48 h, read-out: GI; method in brief: as §1
LOX IMVI = assay: Growth inhibition of human LOXIMVI cells at 10 uM after 48 hrs by coulter counter method; settings: read-out: GI; method in brief: as §1
OVCAR-8 = assay: Growth inhibition of human OVCAR8 cells at 10 uM after 48 hrs by coulter counter method; settings: OVCAR-8, 48 h, read-out: GI; method in brief: as §1
HCT-116 = assay: Growth inhibition of human HCT116 cells at 10 uM after 48 hrs by coulter counter method; settings: HCT-116, 48 h, read-out: GI; method in brief: as §1
SK-MEL-28 = assay: Growth inhibition of human SK-MEL-28 cells at 10 uM after 48 hrs by coulter counter method; settings: SK-MEL-28, 48 h, read-out: GI; method in brief: as §1
786-0 = assay: Growth inhibition of human 786-0 cells at 10 uM after 48 hrs by coulter counter method; settings: 786-0, 48 h, read-out: GI; method in brief: as §1
EKVX = assay: Growth inhibition of human EKVX cells at 10 uM after 48 hrs by coulter counter method; settings: read-out: GI; method in brief: as §1
RPMI-8226 = assay: Growth inhibition of human RPMI8226 cells at 10 uM after 48 hrs by coulter counter method; settings: RPMI-8226, 48 h, read-out: GI; method in brief: as §1
MDA-MB-435 = assay: Growth inhibition of human MDA-MB-435 cells at 10 uM after 48 hrs by coulter counter method; settings: MDA-MB-435, 48 h, read-out: GI; method in brief: as §1
NCI-H322M = assay: Growth inhibition of human NCI-H322M cells at 10 uM after 48 hrs by coulter counter method; settings: read-out: GI; method in brief: as §1
U-251 = assay: Growth inhibition of human U251 cells at 10 uM after 48 hrs by coulter counter method; settings: U-251, 48 h, read-out: GI; method in brief: as §1
SF-268 = assay: Growth inhibition of human SF268 cells at 10 uM after 48 hrs by coulter counter method; settings: SF-268, 48 h, read-out: GI; method in brief: as §1
IGROV-1 = assay: Growth inhibition of human IGROV1 cells at 10 uM after 48 hrs by coulter counter method; settings: IGROV-1, 48 h, read-out: GI; method in brief: as §1
CAKI-1 = assay: Growth inhibition of human Caki1 cells at 10 uM after 48 hrs by coulter counter method; settings: CAKI-1, 48 h, read-out: GI; method in brief: as §1
SK-MEL-2 = assay: Growth inhibition of human SK-MEL-2 cells at 10 uM after 48 hrs by coulter counter method; settings: SK-MEL-2, 48 h, read-out: GI; method in brief: as §1
M14 = assay: Growth inhibition of human M14 cells at 10 uM after 48 hrs by coulter counter method; settings: M14, 48 h, read-out: GI; method in brief: as §1
KM12 = assay: Growth inhibition of human KM12 cells at 10 uM after 48 hrs by coulter counter method; settings: KM12, 48 h, read-out: GI; method in brief: as §1
UACC-62 = assay: Growth inhibition of human UACC62 cells at 10 uM after 48 hrs by coulter counter method; settings: UACC-62, 48 h, read-out: GI; method in brief: as §1
BT-549 = assay: Growth inhibition of human BT549 cells at 10 uM after 48 hrs by coulter counter method; settings: BT-549, 48 h, read-out: GI; method in brief: as §1
HCT-15 = assay: Growth inhibition of human HCT15 cells at 10 uM after 48 hrs by coulter counter method; settings: HCT-15, 48 h, read-out: GI; method in brief: as §1
MOLT-4 = assay: Growth inhibition of human MOLT4 cells at 10 uM after 48 hrs by coulter counter method; settings: MOLT-4, 48 h, read-out: GI; method in brief: as §1
SN12C = assay: Growth inhibition of human SN12C cells at 10 uM after 48 hrs by coulter counter method; settings: read-out: GI; method in brief: as §1
UACC-257 = assay: Growth inhibition of human UACC257 cells at 10 uM after 48 hrs by coulter counter method; settings: UACC-257, 48 h, read-out: GI; method in brief: as §1
SNB-75 = assay: Growth inhibition of human SNB75 cells at 10 uM after 48 hrs by coulter counter method; settings: SNB-75, 48 h, read-out: GI; method in brief: as §1
HL-60(TB) = assay: Growth inhibition of human HL-60(TB) cells at 10 uM after 48 hrs by coulter counter method; settings: HL-60, 48 h, read-out: GI
Method in brief: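 Single-dose screen on the NCI 60-line panel (leukemia subpanel). Compound is dissolved in DMSO and diluted in PBS, with final DMSO below 1%. Duplicate wells hold 6 × 10⁴ cells/ml at 37 °C, 5% CO₂, for 48 h. Cells are counted by Coulter counter after 10-fold saline dilution. Read-out is percent growth versus PBS/DMSO controls, expressed as % growth inhibition.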

T47D = assay: Growth inhibition of human T47D cells at 10 uM after 48 hrs by coulter counter method; settings: read-out: GI; method in brief: as §1
SR = assay: Growth inhibition of human SR cells at 10 uM after 48 hrs by coulter counter method; settings: read-out: GI; method in brief: as §1
HT-29 = assay: Growth inhibition of human HT-29 cells at 10 uM after 48 hrs by coulter counter method; settings: HT-29, 48 h, read-out: GI; method in brief: as §1
ACHN = assay: Growth inhibition of human ACHN cells at 10 uM after 48 hrs by coulter counter method; settings: read-out: GI; method in brief: as §1
A549 = assay: Growth inhibition of human A549 cells at 10 uM after 48 hrs by coulter counter method; settings: A549, 48 h, read-out: GI; method in brief: as §1
K562 = assay: Growth inhibition of human K562 cells at 10 uM after 48 hrs by coulter counter method; settings: K562, 48 h, read-out: GI; method in brief: as §1
TK-10 = assay: Growth inhibition of human TK10 cells at 10 uM after 48 hrs by coulter counter method; settings: TK-10, 48 h, read-out: GI; method in brief: as §1
NCI-H226 = assay: Growth inhibition of human NCI-H226 cells at 10 uM after 48 hrs by coulter counter method; settings: NCI-H226, 48 h, read-out: GI; method in brief: as §1
NCI-H522 = assay: Growth inhibition of human NCI-H522 cells at 10 uM after 48 hrs by coulter counter method; settings: NCI-H522, 48 h, read-out: GI; method in brief: as §1
NCI/ADR-RES = assay: Growth inhibition of human NCI/ADR-RES cells at 10 uM after 48 hrs by coulter counter method; settings: read-out: GI; method in brief: as §1
CCRF-CEM = assay: Growth inhibition of human CCRF-CEM cells at 10 uM after 48 hrs by coulter counter method; settings: read-out: GI; method in brief: as §1
MDA-MB-468 = assay: Growth inhibition of human MDA-MB-468 cells at 10 uM after 48 hrs by coulter counter method; settings: MDA-MB-468, 48 h, read-out: GI; method in brief: as §1
PC-3 = assay: Growth inhibition of human PC3 cells at 10 uM after 48 hrs by coulter counter method; settings: PC-3, 48 h, read-out: GI; method in brief: as §1
SF-295 = assay: Growth inhibition of human SF295 cells at 10 uM after 48 hrs by coulter counter method; settings: SF-295, 48 h, read-out: GI; method in brief: as §1
MCF7 = assay: Growth inhibition of human MCF7 cells at 10 uM after 48 hrs by coulter counter method; settings: MCF7, 48 h, read-out: GI; method in brief: as §1

## NC1=CC(N)=NC2SC(c3ccccc3)=NN12 (stereo not given)
NCI-H23
  inhibition of growth at 10 µM: < 10%
Malme-3M
  inhibition of growth at 10 µM: < 10%
SNB-19
  inhibition of growth at 10 µM: < 10%
SK-MEL-5
  inhibition of growth at 10 µM: < 10%
UO-31
  inhibition of growth at 10 µM: 36.6%
A498
  inhibition of growth at 10 µM: < 10%
LOX IMVI
  inhibition of growth at 10 µM: < 10%
OVCAR-8
  inhibition of growth at 10 µM: < 10%
HCT-116
  inhibition of growth at 10 µM: < 10%
SK-MEL-28
  inhibition of growth at 10 µM: < 10%
786-0
  inhibition of growth at 10 µM: < 10%
EKVX
  inhibition of growth at 10 µM: < 10%
RPMI-8226
  inhibition of growth at 10 µM: < 10%
MDA-MB-435
  inhibition of growth at 10 µM: < 10%
NCI-H322M
  inhibition of growth at 10 µM: < 10%
U-251
  inhibition of growth at 10 µM: < 10%
SF-268
  inhibition of growth at 10 µM: < 10%
IGROV-1
  inhibition of growth at 10 µM: 15.8%
CAKI-1
  inhibition of growth at 10 µM: 10.7%
SK-MEL-2
  inhibition of growth at 10 µM: < 10%
M14
  inhibition of growth at 10 µM: < 10%
KM12
  inhibition of growth at 10 µM: < 10%
UACC-62
  inhibition of growth at 10 µM: < 10%
BT-549
  inhibition of growth at 10 µM: < 10%
HCT-15
  inhibition of growth at 10 µM: < 10%
MOLT-4
  inhibition of growth at 10 µM: < 10%
SN12C
  inhibition of growth at 10 µM: < 10%
UACC-257
  inhibition of growth at 10 µM: 16.4%
SNB-75
  inhibition of growth at 10 µM: 11.6%
HL-60(TB)
  inhibition of growth at 10 µM: < 10%
T47D
  inhibition of growth at 10 µM: < 10%
SR
  inhibition of growth at 10 µM: < 10%
HT-29
  inhibition of growth at 10 µM: < 10%
ACHN
  inhibition of growth at 10 µM: < 10%
A549
  inhibition of growth at 10 µM: < 10%
K562
  inhibition of growth at 10 µM: < 10%
TK-10
  inhibition of growth at 10 µM: < 10%
NCI-H226
  inhibition of growth at 10 µM: < 10%
NCI-H522
  inhibition of growth at 10 µM: < 10%
NCI/ADR-RES
  inhibition of growth at 10 µM: < 10%
CCRF-CEM
  inhibition of growth at 10 µM: < 10%
MDA-MB-468
  inhibition of growth at 10 µM: < 10%
PC-3
  inhibition of growth at 10 µM: < 10%
SF-295
  inhibition of growth at 10 µM: < 10%
MCF7
  inhibition of growth at 10 µM: < 10%
